Data taken from BindingDB's records for doi:10.1016/j.bmc.2018.01.022 (Csic and Universidad De Sevilla, 2018).

Tests used:
Midkine = target: T1, Midkine (Homo sapiens, UniProt P21741); assay: Inhibition of fluorescein labelled heparin-like hexasaccharide probe binding to recombinant human midkine after 5 mins by fluorescence polarization assay
T1 sequence (P21741 whole entry): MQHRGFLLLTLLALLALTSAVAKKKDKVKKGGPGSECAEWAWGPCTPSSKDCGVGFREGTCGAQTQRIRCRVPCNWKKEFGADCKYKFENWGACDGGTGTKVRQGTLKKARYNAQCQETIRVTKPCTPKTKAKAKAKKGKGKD
Summary of the method: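 Recombinant human midkine at 63 nM final with 10 nM fluorescein-labelled heparin-like hexasaccharide probe in PBS (10 mM, pH 7.4) plus 0.5% BSA. […] Shaken 5 min in the dark; polarization read at ex 485 / em 535 nm. Triplicate wells averaged, one-site competition fit for IC50. At least three independent experiments.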

[1] = target: Fibroblast growth factor 2 (Homo sapiens, UniProt P09038); assay: Inhibition of fluorescein labelled heparin-like hexasaccharide probe binding to recombinant human FGF-2 after 5 mins by fluorescence polarization assay
Summary of the method: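 Competition fluorescence polarization in PBS (10 mM, pH 7.4) with 0.5% BSA final. Recombinant human FGF-2 at 97 nM final, fluorescein-labelled heparin-like hexasaccharide probe at 10 nM final, inhibitor serially diluted, final 25 µM to 12.5 nM. Shaken 5 min in the dark, then read at ex 485 / em 535 nm. Triplicate wells. One-site competitive fit against log concentration gives IC50. Mean ± SD of three independent experiments.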

Fibroblast growth factor 2, sequence (P09038 143-288 limits assumed): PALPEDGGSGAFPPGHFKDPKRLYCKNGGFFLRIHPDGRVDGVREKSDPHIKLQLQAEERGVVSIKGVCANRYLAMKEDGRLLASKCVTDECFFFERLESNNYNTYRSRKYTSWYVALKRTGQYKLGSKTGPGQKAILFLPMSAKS

| IC50 (Midkine) [nM] | IC50 [1] [nM] | Compound |
| --- | --- | --- |
| 700 | – | COc1ccc(O[C@@H]2O[C@H](COC(=O)CCC(F)(F)C(F)(F)C(F)(F)C(F)(F)C(F)(F)C(F)(F)C(F)(F)C(F)(F)F)[C@@H](O[C@@H]3O[C@H](COS(=O)(=O)O)[C@@H](OS(=O)(=O)O)[C@H](OC(=O)CCC(C)=O)[C@H]3N3C(=O)c4ccccc4C3=O)[C@H](OCc3ccccc3)[C@H]2OC(=O)c2ccccc2)cc1 |
| 270 | 2400 | COc1ccc(O[C@@H]2O[C@H](COC(=O)CCC(F)(F)C(F)(F)C(F)(F)C(F)(F)C(F)(F)C(F)(F)C(F)(F)C(F)(F)F)[C@@H](O[C@@H]3O[C@H](COS(=O)(=O)O)[C@@H](OS(=O)(=O)O)[C@H](O[C@@H]4O[C@H](COC(=O)C(C)(C)C)[C@@H](O[C@@H]5O[C@H](COS(=O)(=O)O)[C@@H](OS(=O)(=O)O)[C@H](OC(=O)CCC(C)=O)[C@H]5N5C(=O)c6ccccc6C5=O)[C@H](OCc5ccccc5)[C@H]4OC(=O)c4ccccc4)[C@H]3N3C(=O)c4ccccc4C3=O)[C@H](OCc3ccccc3)[C@H]2OC(=O)c2ccccc2)cc1 |
| > 250000 | – | COc1ccc(O[C@@H]2O[C@H](CO)[C@@H](O[C@@H]3O[C@H](COS(=O)(=O)O)[C@@H](OS(=O)(=O)O)[C@H](O)[C@H]3NC(C)=O)[C@H](OCc3ccccc3)[C@H]2O)cc1 |
| > 250000 | – | COc1ccc(O[C@@H]2O[C@H](CO)[C@@H](O[C@@H]3O[C@H](COS(=O)(=O)O)[C@@H](OS(=O)(=O)O)[C@H](O)[C@H]3NC(C)=O)[C@H](O)[C@H]2O)cc1 |
